In paper PMC3356170 (International Journal of Nanomedicine, 2012):

What was measured:
[1] = Tissue distribution and elimination in mice; type: in vivo, ICR mice; settings: after intravenous administration (table title)
In short: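 ICR mice (six per group) were used. Blood was drawn from the eye socket vein at each sampling time. After cervical dislocation, heart, liver, kidney, spleen and lung were excised, rinsed in saline, blotted and weighed. Bile was taken from the gall bladder by syringe. Tissues and fluids were homogenized and processed as for plasma. NCTD was quantified by LC-MS/MS.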

[2] = Survival time and urine output of dosed rats; type: in vivo
[3] = Pharmacokinetics of two formulations in rats; type: in vivo, Sprague-Dawley (SD) rats
In short: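 SD rats (N = 6 per group) received 5 mg/kg intravenously or orally, dissolved in 0.9% NaCl. Blood was taken at set time points and centrifuged (3500 rpm, 10 min). Plasma (180 μL) was mixed with cantharidin internal standard and methanol (800 μL) and spun at 10,000 rpm for 10 min. NCTD was measured by LC-MS/MS (C18, 35°C; MRM m/z 185.0→141.1) against matrix-matched calibration from 0.1025 to 10.25 μg/mL, using peak-area ratio to internal standard. Group means gave parameters.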

[4] = intravenous administration (5 mg/kg), N = 6, mean ± SD
[5] = oral administration (5 mg/kg), N = 6, mean ± SD

Structure (SMILES): O=C1OC(=O)[C@H]2[C@@H]1[C@@H]1CC[C@H]2O1 [NCTD, Norcantharidin]
- Te (targeted efficiency) ([1]; Bile): 2.33
- Te (targeted efficiency) ([1]; Blood): 30.74
- Te (targeted efficiency) ([1]; Heart): 14.99
- Te (targeted efficiency) ([1]; Kidney): 11.72
- Te (targeted efficiency) ([1]; Liver): 10.07
- Te (targeted efficiency) ([1]; Lung): 22.72
- Te (targeted efficiency) ([1]; Spleen): 7.44
- survival time of rats ([2]; NCTD group): about 24 hours
- urine output compared with normal rats ([2]; after dosing): one-third of normal
- AUC0-t [3, 4]: 9790 ± 1260 ng·h/mL
- AUC0-∞ [3, 4]: 10770 ± 2340 ng·h/mL
- CL [3, 4]: 0.12 ± 0.02 L/h
- MRT [3, 4]: 0.34 ± 0.10 h
- Vd [3, 4]: 0.82 ± 0.45 L/kg
- t1/2(α) distribution half-life [3, 4]: 0.26 ± 0.06 h
- t1/2(β) [3, 4]: 2.63 ± 0.82 h
- AUC0-t [3, 5]: 3850 ± 660 ng·h/mL
- AUC0-∞ [3, 5]: 3870 ± 690 ng·h/mL
- CL [3, 5]: 0.32 ± 0.05 L/h
- Cmax [3, 5]: 1210 ± 230 ng/mL
- MRT [3, 5]: 5.49 ± 4.58 h
- Tmax [3, 5]: 1.50 ± 0.44 h
- Vd [3, 5]: 9.48 ± 6.59 L/kg
- t1/2(a) [3, 5]: 0.56 ± 0.43 h
- t1/2(α) [3, 5]: 0.72 ± 0.68 h
- t1/2(β) [3, 5]: 5.08 ± 4.79 h
- oral bioavailability ([3]; oral versus intravenous administration, 5 mg/kg): 39.3%
